Test [1] is described as follows: inhibitors of TNFa-induced NFkB p65 translocation, primary screen, imaging, HUVEC, MLSMR starter and 10KST1 sets (AID 438;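 active = inhibition above 20% together with a positive visual image hit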;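 note: compound added about 3h40 before a 20 min TNFalpha stimulation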;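 for inhibition: signal is the nuclear over cytoplasmic p65 intensity ratio per well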). To be noted: HUVEC TNFa-induced p65 nuclear translocation; cell count: measured here: nuclei count (cytotoxicity indicator), at 2.08 µM; inhibition: at 2 µM, stronger effect = higher value, 0% TNFa-plus-vehicle, 100% no-TNFa wells.
A short description of test [2]: inhibitors of mutant huntingtin aggregation, primary screen, imaging, exon1htt(103Q)mCFP cells, high-content imaging (AID 483;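 active = visual image review flags a hit and inhibition of aggregation exceeds 20%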;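 note: compound exposure lasted 3 days before fixation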;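 for nuclei count: percent of the per-plate median nuclei count of sample wells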). Particulars: exon1htt(103Q)mCFP cell line, aggregate imaging, at 2 µM; inhibition of aggregation: stronger effect = higher value; nuclei count: measured here: cell count, toxicity.
Test [3] in a line: inhibitors of E-selectin induction by TNFa, primary screen, imaging, HUVEC, immunofluorescence, MLSMR starter and 10KST1 sets (AID 487;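 active = visually confirmed hit in the image check and inhibition above 20%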;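 for inhibition: signal is fraction of cell area covered by stained E-selectin grains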;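 for nuclei count: 100% = median nuclei count of all wells on the same plate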). To be noted: HUVEC TNFalpha-induced E-selectin immunofluorescence imaging, at 2 µM; inhibition: stronger effect = higher value; nuclei count: measured here: cell number, toxicity.
The target of test [4] is Voltage-gated potassium channel subunit beta-2 (Rattus norvegicus) (UniProt P62483). Briefly: KvBeta enzyme negative modulators, primary screen, biochemical, NADPH fluorescence (AID 622;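 active = fluorescence slope higher than the sample average by over 3 SD, cut at about -0.22 in these data, passing the limit was not always enough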;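 note: slope of raw intensity against log time taken from 70 to 1610 s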). To be noted: recombinant KvBeta, 4-cyanobenzaldehyde reduction, at 10 µM, stronger effect = higher value.
Voltage-gated potassium channel subunit beta-2 (Rattus norvegicus), sequence (P62483 whole entry, looked up): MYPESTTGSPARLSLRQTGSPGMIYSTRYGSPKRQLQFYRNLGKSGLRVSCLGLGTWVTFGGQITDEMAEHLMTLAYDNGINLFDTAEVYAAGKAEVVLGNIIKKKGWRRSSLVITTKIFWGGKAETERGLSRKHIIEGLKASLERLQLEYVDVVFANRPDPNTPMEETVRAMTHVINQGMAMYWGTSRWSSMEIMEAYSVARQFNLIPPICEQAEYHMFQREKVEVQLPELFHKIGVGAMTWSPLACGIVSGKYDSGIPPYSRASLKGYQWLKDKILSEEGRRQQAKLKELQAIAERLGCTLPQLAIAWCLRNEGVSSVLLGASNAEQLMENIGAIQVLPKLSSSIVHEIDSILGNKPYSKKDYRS
Test [5] shares this target. Description: KvBeta positive modulators, primary screen, biochemical, NADPH fluorescence (AID 623;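 active = NADPH fluorescence slope more negative than the mean of all samples by about 3 SD, 99.7% confidence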;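 note: fluorescence intensity change per second fitted from 20 to 320 s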). To be noted: Recombinant KvBeta, NADPH fluorescence decrease slope, 10 min; at 10 µM; stronger effect = lower value.
Test [6] deals with Muscarinic acetylcholine receptor M4 (Homo sapiens) (UniProt P08173). Briefly: compounds altering M4/GIRK thallium flux, either direction, primary screen, M4 allosteric agonist project, cell-based, HEK293 M4/GIRK, BTC-AM (AID 625;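 active = fluorescence slope after compound addition differing from the mean of all tested samples at 99.7% confidence, mostly higher but some lower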;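 note: thallium influx through GIRK channels coupled to M4 in HEK293 cells with BTC-AM dye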). To be noted: at 10 µM, actives lie on both sides. The procedure, abridged:
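System: HEK293 cells with M4 receptor and GIRK channels | Incubation: Cells overnight at 37 °C, BTC-AM loading 1 h, reads 2 min total | Technique: Kinetic BTC-AM fluorescence sampled at 1 Hz, 10 s pre-addition baseline | Measure: Post-addition slope, 15–24 s, of baseline-normalized fluorescence | Control set: Carbachol positive, DMSO negative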

Test [7] in a line: inhibitors of Sendai virus-induced IRF3 signaling, primary screen, TLR/RLR signaling modifier project, cell-based, Sendai virus stimulus, luciferase, 10K MLSCN set (AID 602276;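 active = inhibition at or above 50% at 10 µM; inactive = inhibition below 50%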;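 note: firefly luciferase from ISG56 promoter only with Renilla not read in this screen; 0% = Sendai virus plus DMSO and 100% = medium plus DMSO without virus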). To be noted: HEK293 RL24 IRF3 luciferase reporter, at 10 µM, stronger effect = higher value. For orientation: In a reporter assay the amount or activity of a reporter protein is the signal.
Test [8] in a line: inhibitors of poly I:C-induced TLR3 signaling, primary screen, cell-based, poly I:C stimulus, luciferase, 10K MLSCN set (AID 602277). To be noted: HEK293-TLR3 RL24 IRF3 luciferase reporter, at 10 µM, stronger effect = higher value.

The inhibition is the drop in the measured response relative to a control, in per cent.

Activity calls are given as the source filed them.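 Rule for the calls, unless noted: active = inhibition of the reporter signal at or above 50%; inactive = inhibition below 50%.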

Muscarinic acetylcholine receptor M4 (Homo sapiens), sequence (P08173 whole entry, looked up): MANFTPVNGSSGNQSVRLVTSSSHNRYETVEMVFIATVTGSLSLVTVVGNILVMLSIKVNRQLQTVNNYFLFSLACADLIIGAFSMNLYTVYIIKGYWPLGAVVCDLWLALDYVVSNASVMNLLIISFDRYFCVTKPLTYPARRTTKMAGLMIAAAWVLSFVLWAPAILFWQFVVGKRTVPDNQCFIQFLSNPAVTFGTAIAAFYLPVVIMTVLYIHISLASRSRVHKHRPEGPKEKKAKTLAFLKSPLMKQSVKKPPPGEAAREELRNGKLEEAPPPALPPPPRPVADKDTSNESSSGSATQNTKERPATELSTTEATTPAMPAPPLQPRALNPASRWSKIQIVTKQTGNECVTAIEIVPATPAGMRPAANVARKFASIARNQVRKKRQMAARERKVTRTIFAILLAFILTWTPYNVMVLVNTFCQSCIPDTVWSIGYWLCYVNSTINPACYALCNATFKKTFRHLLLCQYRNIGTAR

As for `CC(=O)Nc1cccc(NC(=O)CSc2nnnn2C)c1`, the cell count in test [1] amounted to 754. Also, the inhibition was -2.1% (inactive) in test [1], -135% (inactive) in test [3], 21.2% (inactive) in test [7] and 13.5% (inactive) in test [8]. Also, the inhibition of aggregation in test [2] was -16.5% (inactive). Also, the nuclei count turned out to be 104% in test [2] and 131% in test [3]. The fluorescence slope is -0.481 (inactive) in test [4] and 0.00501 (inactive) in test [6]. Also, the NADPH fluorescence slope in test [5] is -5.6e-05 (inactive).

With `N#Cc1c(N2C(=O)C3C4C=CC(C4)C3C2=O)sc2c1CCC2` (centres undefined), the cell count in test [1] stood at 493. The inhibition was -24.7% (inactive) in test [1], -17.4% (inactive) in test [3], 14.5% (inactive) in test [7] and 18.6% (inactive) in test [8]. The inhibition of aggregation in test [2] is -12.7% (inactive). Moreover, the nuclei count in test [2] is 92.9%; in test [3], 96.7%. Further, the results for the fluorescence slope in test [4] and in test [6] were -0.417 (inactive) and 0.00524 (inactive), respectively. Further, the NADPH fluorescence slope in test [5] is -5.2e-05 (inactive).

As to `COc1ccccc1N1CCN(C(=O)CCNS(=O)(=O)c2ccc3c(c2)CCC(=O)N3)CC1`, the cell count in test [1] was determined as 556. Besides, the inhibition in test [1] is -18.8% (inactive); in test [3], -31.1% (inactive); in test [7], 5.92% (inactive); in test [8], 13.8% (inactive). Further, in test [2], the inhibition of aggregation was -1.4% (inactive). For the same compound, the nuclei count in test [2] turned out to be 123%; in test [3], 102%. Also, the fluorescence slope in test [4] is -0.39 (inactive); in test [6] it was 0.00579 (inactive). Besides, the NADPH fluorescence slope in test [5] was -1.7e-05 (inactive).

With `COc1ccc(/C=N/n2c(=O)[nH]c3c([nH]c4ccc(C)cc43)c2=O)cc1CN1CCOCC1`, the cell count in test [1] is 643. Further, the inhibition was 2.6% (inactive) in test [1], 4.3% (inactive) in test [3], -0.771% (inactive) in test [7] and 11.2% (inactive) in test [8]. For the same compound, in test [2], the inhibition of aggregation was 16.8% (inactive). Further, the nuclei count in test [2] worked out at 74.3%; in test [3], 98.4%. In addition, the fluorescence slope in test [4] is -0.407 (inactive); in test [6] it was 0.00369 (inactive). Further, in test [5], the NADPH fluorescence slope was -0.000488 (inactive).

Regarding `COCCNC(=O)c1cc2c(-c3ccccc3F)nn(C)c2s1`, the cell count in test [1] is 401. The inhibition in test [1] was -5.4% (inactive); in test [3], -12.9% (inactive); in test [7], 12.1% (inactive); in test [8], -0.79% (inactive). In addition, the inhibition of aggregation in test [2] is -28.5% (inactive). For the same compound, the nuclei count in test [2] was 96.8%; in test [3], 120%. The figures for the fluorescence slope in test [4] and in test [6] were -0.523 (inactive) and 0.00439 (inactive), respectively. Further, the NADPH fluorescence slope in test [5] was -3.7e-06 (inactive).

Consider `COCC(=O)NC(c1ccccc1)c1ccccc1`, for which, in test [1], the cell count was found to be 336. The inhibition was 9.4% (inactive) in test [1], -13.4% (inactive) in test [3], 14.6% (inactive) in test [7] and 19.5% (inactive) in test [8]. For the same compound, the inhibition of aggregation in test [2] is 4.5% (inactive). Moreover, the nuclei count in test [2] is 100%; in test [3], 122%. Besides, the fluorescence slope in test [4] was -0.561 (inactive); in test [6], 0.00683 (inactive). Besides, in test [5], the NADPH fluorescence slope is -7e-05 (inactive).

`CC(=O)NC1=NC(=O)/C(=C/N2CCCCC2)S1`: the cell count in test [1] worked out at 391. Also, the inhibition in test [1] is -4.7% (inactive); in test [3], -11.8% (inactive); in test [7], 21.1% (inactive); in test [8], 16.4% (inactive). In addition, the inhibition of aggregation in test [2] is 1.3% (inactive). Besides, the values for the nuclei count in test [2] and in test [3] were 105% and 103%, respectively. The fluorescence slope in test [4] is -0.459 (inactive); in test [6] it was 0.00493 (inactive). The NADPH fluorescence slope in test [5] was -3.8e-05 (inactive).

As to `O=C(Nc1ccccc1)N(Cc1cccnc1)Cc1ccco1`, the cell count in test [1] is 335. The inhibition in test [1] was -0.7% (inactive); in test [3], -36.9% (inactive); in test [7], 18.2% (inactive); in test [8], 14.3% (inactive). Moreover, the inhibition of aggregation in test [2] was 5.9% (inactive). Besides, the nuclei count in test [2] turned out to be 97.2%; in test [3], 103%. The fluorescence slope in test [4] is -0.463 (inactive); in test [6], 0.00427 (inactive). Also, the NADPH fluorescence slope in test [5] is -3.6e-05 (inactive).

As to `Cc1cc(NCCN(C)C)n2nc(-c3cccs3)cc2n1`, the cell count in test [1] came out at 597. For the same compound, the inhibition was 7.8% (inactive) in test [1], -69% (inactive) in test [3], -3.67% (inactive) in test [7] and 1.86% (inactive) in test [8]. In addition, the inhibition of aggregation in test [2] was 6.4% (inactive). Moreover, the nuclei count in test [2] is 102%; in test [3], 114%. In addition, the results for the fluorescence slope in test [4] and in test [6] were -0.335 (inactive) and 0.00655 (inactive), respectively. Further, the NADPH fluorescence slope in test [5] is -6.9e-05 (inactive).

As to `CCOC(=O)c1[nH]c(C)c(C(=O)N2CCN(c3ccc(F)cc3)CC2)c1C`, the cell count in test [1] was determined as 755. In addition, the inhibition in test [1] is -2.2% (inactive); in test [3], -175% (inactive); in test [7], 1.11% (inactive); in test [8], 8.18% (inactive). Moreover, the inhibition of aggregation in test [2] was -27% (inactive). Moreover, the nuclei count amounted to 118% in test [2] and 119% in test [3]. The results for the fluorescence slope in test [4] and in test [6] were -0.451 (inactive) and 0.00564 (inactive), respectively. Moreover, the NADPH fluorescence slope in test [5] was 1.1e-05 (inactive).

Regarding `CC(C(=O)Oc1ccc2c(c1)OCO2)N1C(=O)c2ccccc2C1=O` (centres undefined), the cell count in test [1] amounted to 790. Moreover, the inhibition in test [1] was -10.1% (inactive); in test [3], -33.5% (inactive); in test [7] it was 23.3% (inactive); in test [8] it was 27.7% (inactive). Besides, in test [2], the inhibition of aggregation was 9.8% (inactive). Further, the nuclei count in test [2] came out at 104%; in test [3] it was 101%. Further, the figures for the fluorescence slope in test [4] and in test [6] were -0.609 (inactive) and 0.00538 (inactive), respectively. The NADPH fluorescence slope in test [5] was -2.3e-05 (inactive).

On to `CCN1CCN(S(=O)(=O)c2ccc(S(=O)(=O)N(CC)Cc3ccccc3)cc2)CC1`, for which, in test [1], the cell count worked out at 579. Besides, the inhibition in test [1] is -0.8% (inactive); in test [3], -27.9% (inactive); in test [7], 16.4% (inactive); in test [8], 16.6% (inactive). Besides, the inhibition of aggregation in test [2] is -9.2% (inactive). The figures for the nuclei count in test [2] and in test [3] were 104% and 108%, respectively. Moreover, the fluorescence slope in test [4] was -0.527 (inactive); in test [6], 0.00522 (inactive). Moreover, the NADPH fluorescence slope in test [5] was 4.3e-06 (inactive).

For `COc1ccc(CN2CC(C(=O)NCCCOC(C)C)CC2=O)cc1` (centres undefined), in test [1], the cell count turned out to be 766. Further, the inhibition in test [1] was -12.7% (inactive); in test [3], -63.4% (inactive); in test [7], -10% (inactive); in test [8], -6.2% (inactive). In addition, in test [2], the inhibition of aggregation was -17.1% (inactive). In addition, the nuclei count in test [2] came to 102%; in test [3], 122%. Also, the fluorescence slope in test [4] is -0.522 (inactive); in test [6], 0.00604 (inactive). The NADPH fluorescence slope in test [5] is -6.3e-05 (inactive).

Take `O=C(N1CCOCC1)N1CCC(NC(=O)C23CC4CC(CC(C4)C2)C3)CC1`: in test [1], the cell count was 363. The inhibition in test [1] was 9.1% (inactive); in test [3], -15.5% (inactive); in test [7] it was 15.6% (inactive); in test [8] it was 21.8% (inactive). The inhibition of aggregation in test [2] is -0.3% (inactive). Moreover, the results for the nuclei count in test [2] and in test [3] were 99% and 81.8%, respectively. Also, the values for the fluorescence slope in test [4] and in test [6] were -0.55 (inactive) and 0.00404 (inactive), respectively. The NADPH fluorescence slope in test [5] is -4e-05 (inactive).

Values taken from PubChem BioAssay.
